Series [1] concerns the target Coagulation factor XI (Homo sapiens, UniProt P03951). Description: Inhibition of human coagulation factor XIA using Mes-dArg-Pro-Arg-AMC as fluorogenic substrate measured at 1 min interval for 1 hr by fluorometric assay.
Series [2] addresses Urokinase-type plasminogen activator (Homo sapiens, UniProt P00749). Kind of series: Inhibition of human uPA using Tos-Gly-Pro-Arg-AMC as fluorogenic substrate measured at 1 min interval for 1 hr by fluorometric assay.
For series [3], the target named is Coagulation factor X (Homo sapiens, UniProt P00742). Description: Inhibition of human coagulation factor Xa using Boc-Ile-Glu-Gly-Arg-AMC as fluorogenic substrate measured at 1 min interval for 1 hr by fluorometric assay.
Series [4] relates to Blood. Kind of series: Anticoagulant activity in human blood assessed as activated partial thromboplastin time at 300 uM incubated for 1 min by aPTT reagent based assay (reference value: 44 sec). Format: functional. The method, boiled down: (§1)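 Compounds were tested at 300 µM, and the increase was expressed relative to DMSO. The doubling concentration (EC2×) is the concentration prolonging aPTT twofold. At least triplicate, mean ± SD.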

The nature of series [5]: Inhibition of porcine trypsin using Z-Gly-Gly-Arg-AMC as fluorogenic substrate measured at 1 min interval for 1 hr by fluorometric assay. On the set-up: species or system Sus scrofa.
Series [6] deals with Prothrombin (Homo sapiens, UniProt P00734). Kind of series: Inhibition of human coagulation factor alpha-thrombin using Boc-Val-Pro-Arg-AMC as fluorogenic substrate measured at 1 min interval for 1 hr by fluorometric assay.
Series [7] relates to Blood. Kind of series: Anticoagulant activity in human blood assessed as increase in activated partial thromboplastin time at 300 uM incubated for 1 min by aPTT reagent based assay relative to control. Format: functional. A digest of the protocol:
as §1

Series [8] addresses T1, Monoglyceride lipase (Homo sapiens, UniProt Q99685).
T1 sequence (Q99685 whole entry): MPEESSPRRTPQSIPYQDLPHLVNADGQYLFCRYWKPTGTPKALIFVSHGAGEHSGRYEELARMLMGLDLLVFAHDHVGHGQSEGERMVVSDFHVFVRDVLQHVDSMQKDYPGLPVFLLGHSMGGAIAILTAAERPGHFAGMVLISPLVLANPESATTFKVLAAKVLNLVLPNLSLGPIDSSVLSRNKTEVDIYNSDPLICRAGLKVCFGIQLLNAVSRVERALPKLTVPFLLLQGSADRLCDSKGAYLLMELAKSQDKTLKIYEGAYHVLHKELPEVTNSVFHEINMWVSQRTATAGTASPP
Description: Inhibition of human recombinant MAGL using 1,3-dihydroxypropan-2-yl 4-pyren-1-ylbutanoate as substrate measured after 45 mins by reverse-phase HPLC-based fluorescence assay.

Series [9] has as its target Plasma kallikrein (Homo sapiens, UniProt P03952). Kind of series: Inhibition of human kallikrein using Mes-dArg-Pro-Arg-AMC as fluorogenic substrate measured at 1 min interval for 1 hr by fluorometric assay.
In series [10] the target is T2, Fatty-acid amide hydrolase 1 (Rattus norvegicus, UniProt P97612).
T2 sequence (P97612 whole entry): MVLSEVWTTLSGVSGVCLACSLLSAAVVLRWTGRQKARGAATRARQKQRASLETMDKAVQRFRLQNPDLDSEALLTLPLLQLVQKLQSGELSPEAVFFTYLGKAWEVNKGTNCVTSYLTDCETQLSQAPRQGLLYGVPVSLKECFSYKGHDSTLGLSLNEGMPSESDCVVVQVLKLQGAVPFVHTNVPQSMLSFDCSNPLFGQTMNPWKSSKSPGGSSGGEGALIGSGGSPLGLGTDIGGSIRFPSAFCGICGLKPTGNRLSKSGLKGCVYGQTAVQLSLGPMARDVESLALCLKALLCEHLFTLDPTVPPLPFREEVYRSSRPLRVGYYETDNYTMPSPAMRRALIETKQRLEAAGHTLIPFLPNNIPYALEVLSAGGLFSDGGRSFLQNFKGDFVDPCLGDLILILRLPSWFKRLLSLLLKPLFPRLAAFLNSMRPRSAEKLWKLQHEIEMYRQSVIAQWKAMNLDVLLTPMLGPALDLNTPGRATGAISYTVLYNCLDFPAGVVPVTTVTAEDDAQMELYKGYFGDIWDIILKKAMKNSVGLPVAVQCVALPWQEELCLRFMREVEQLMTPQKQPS
Kind of series: Inhibition of FAAH in rat brain membrane using N-(2-hydroxyethyl)-4-pyren-1-ylbutanamide as substrate measured after 60 mins by reverse-phase HPLC-based fluorescence assay. Format: cell membranes.

Series [11] addresses Plasminogen (Homo sapiens, UniProt P00747). Kind of series: Inhibition of human plasmin using Mes-dArg-Phe-Arg-AMC as fluorogenic substrate measured at 1 min interval for 1 hr by fluorometric assay.
The subject of series [12] is Blood. Description: Effect on blood coagulation in human blood assessed as increase in prothrombin time at 300 uM incubated for 3 mins followed by CaCl2 addition by PT reagent based assay relative to control. Particulars: 0.05 h. Format: ADME, tissue-based. The method, boiled down:
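Clotting was started with PT reagent already containing CaCl2, prewarmed to 37 °C, and clotting time was recorded. Increase is given relative to DMSO; at least triplicate, mean ± SD.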

For series [13], the target named is T3, Coagulation factor XII (Homo sapiens, UniProt P00748).
T3 sequence (P00748 whole entry): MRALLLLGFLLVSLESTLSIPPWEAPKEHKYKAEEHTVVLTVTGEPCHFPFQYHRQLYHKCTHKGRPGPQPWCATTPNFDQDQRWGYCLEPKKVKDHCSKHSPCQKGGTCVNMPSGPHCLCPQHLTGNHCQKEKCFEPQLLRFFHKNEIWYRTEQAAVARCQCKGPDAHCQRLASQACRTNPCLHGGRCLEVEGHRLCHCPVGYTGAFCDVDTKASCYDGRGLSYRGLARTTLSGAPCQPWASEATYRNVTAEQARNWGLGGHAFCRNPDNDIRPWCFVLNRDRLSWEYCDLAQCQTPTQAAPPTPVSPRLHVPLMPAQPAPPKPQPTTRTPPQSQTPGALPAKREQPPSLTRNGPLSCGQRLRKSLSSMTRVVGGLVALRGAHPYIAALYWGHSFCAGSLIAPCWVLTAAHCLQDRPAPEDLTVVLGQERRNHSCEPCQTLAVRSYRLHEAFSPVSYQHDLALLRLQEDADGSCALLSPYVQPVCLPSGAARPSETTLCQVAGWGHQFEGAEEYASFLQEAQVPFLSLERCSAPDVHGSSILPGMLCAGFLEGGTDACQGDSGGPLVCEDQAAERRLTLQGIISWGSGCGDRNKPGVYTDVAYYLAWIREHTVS
Kind of series: Inhibition of human coagulation factor XIIA using Boc-Gln-Gly-Arg-AMC as fluorogenic substrate measured at 1 min interval for 1 hr by fluorometric assay.

For series [14], the target named is T4, Coagulation factor XII (Homo sapiens) (UniProt P00748).
T4 sequence (whole entry): T3 sequence (P00748 whole entry)
Kind of series: Inhibition of human coagulation factor XIIA in presence of Boc-Gln-Gly-Arg-AMC as fluorogenic substrate at 1 uM measured at 1 min interval for 1 hr by fluorometric assay relative to control. A digest of the protocol: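 Screening of crude microscale amide-coupling products. Conversion was measured by 1H NMR and product content normalised to 76 µmol/L in DMSO, then tested at 1 µM and 100 nM in the fluorogenic FXIIa or thrombin assay. A 0-conversion reaction served as blank. Percent inhibition is from triplicates.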

Molecules are shown by their SMILES. Bounds are passed on as bounds.

Sequence of Plasminogen (P00747 97-580 limits assumed): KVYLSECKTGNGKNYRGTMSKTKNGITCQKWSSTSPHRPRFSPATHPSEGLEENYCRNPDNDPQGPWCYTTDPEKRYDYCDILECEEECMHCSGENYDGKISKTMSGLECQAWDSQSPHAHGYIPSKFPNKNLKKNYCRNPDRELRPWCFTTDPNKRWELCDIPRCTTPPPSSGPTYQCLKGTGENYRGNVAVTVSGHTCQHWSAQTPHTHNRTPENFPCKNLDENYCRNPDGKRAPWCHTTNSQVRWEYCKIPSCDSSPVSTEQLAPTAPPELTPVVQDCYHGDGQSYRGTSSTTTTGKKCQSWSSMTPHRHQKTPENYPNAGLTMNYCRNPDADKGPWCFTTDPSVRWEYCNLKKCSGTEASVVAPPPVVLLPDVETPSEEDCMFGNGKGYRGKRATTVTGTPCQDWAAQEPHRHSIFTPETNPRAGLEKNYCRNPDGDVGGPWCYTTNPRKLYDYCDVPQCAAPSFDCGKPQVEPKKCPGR
Sequence of Plasminogen (P00747 581-810 limits assumed): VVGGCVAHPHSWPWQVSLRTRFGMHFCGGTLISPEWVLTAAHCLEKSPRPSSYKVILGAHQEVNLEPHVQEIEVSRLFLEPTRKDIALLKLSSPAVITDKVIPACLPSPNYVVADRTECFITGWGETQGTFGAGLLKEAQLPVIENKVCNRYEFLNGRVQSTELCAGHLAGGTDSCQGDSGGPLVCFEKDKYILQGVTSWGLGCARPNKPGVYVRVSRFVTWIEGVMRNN
Sequence of Coagulation factor X (P00742 41-179 limits assumed): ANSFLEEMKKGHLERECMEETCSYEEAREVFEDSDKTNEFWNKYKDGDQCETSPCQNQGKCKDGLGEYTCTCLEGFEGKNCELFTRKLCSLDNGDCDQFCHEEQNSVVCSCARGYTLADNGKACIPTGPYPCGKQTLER
Sequence of Coagulation factor X (P00742 235-488 limits assumed): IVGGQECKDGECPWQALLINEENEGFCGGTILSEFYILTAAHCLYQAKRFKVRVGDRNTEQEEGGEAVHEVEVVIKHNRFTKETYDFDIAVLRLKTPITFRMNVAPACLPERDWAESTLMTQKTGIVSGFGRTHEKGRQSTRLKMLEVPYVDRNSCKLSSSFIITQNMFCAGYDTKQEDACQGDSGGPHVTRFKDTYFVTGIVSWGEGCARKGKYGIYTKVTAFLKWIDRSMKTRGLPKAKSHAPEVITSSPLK
Sequence of Coagulation factor XI (P03951 19-387 limits assumed): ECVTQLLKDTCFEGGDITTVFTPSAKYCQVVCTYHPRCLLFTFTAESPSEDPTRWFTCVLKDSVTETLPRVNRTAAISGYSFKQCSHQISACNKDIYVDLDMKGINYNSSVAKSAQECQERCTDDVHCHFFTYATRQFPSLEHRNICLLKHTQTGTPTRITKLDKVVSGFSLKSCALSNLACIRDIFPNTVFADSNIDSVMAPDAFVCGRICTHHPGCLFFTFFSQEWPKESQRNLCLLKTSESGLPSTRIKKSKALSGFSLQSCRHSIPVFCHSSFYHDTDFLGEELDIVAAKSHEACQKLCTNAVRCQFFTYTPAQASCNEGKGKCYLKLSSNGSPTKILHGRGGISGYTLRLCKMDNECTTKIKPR
Sequence of Coagulation factor XI (P03951 388-625 limits assumed): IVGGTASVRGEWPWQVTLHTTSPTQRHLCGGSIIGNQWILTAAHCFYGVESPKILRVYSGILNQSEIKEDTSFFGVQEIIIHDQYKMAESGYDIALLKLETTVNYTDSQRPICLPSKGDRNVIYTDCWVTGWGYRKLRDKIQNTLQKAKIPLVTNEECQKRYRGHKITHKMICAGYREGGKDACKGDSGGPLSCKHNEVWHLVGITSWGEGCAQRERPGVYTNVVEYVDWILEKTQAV
Sequence of Plasma kallikrein (P03952 20-390 limits assumed): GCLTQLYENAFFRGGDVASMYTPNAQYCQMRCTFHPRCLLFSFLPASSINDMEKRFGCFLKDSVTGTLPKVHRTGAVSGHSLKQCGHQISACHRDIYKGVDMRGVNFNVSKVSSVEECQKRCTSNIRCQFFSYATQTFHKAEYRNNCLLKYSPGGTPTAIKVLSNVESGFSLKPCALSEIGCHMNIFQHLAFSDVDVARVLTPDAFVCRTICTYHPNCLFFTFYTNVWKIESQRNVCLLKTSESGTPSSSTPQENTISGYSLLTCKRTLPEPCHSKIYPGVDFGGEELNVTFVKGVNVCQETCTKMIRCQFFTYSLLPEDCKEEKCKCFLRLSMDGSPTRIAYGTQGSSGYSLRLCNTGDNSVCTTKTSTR
Sequence of Plasma kallikrein (P03952 391-638 limits assumed): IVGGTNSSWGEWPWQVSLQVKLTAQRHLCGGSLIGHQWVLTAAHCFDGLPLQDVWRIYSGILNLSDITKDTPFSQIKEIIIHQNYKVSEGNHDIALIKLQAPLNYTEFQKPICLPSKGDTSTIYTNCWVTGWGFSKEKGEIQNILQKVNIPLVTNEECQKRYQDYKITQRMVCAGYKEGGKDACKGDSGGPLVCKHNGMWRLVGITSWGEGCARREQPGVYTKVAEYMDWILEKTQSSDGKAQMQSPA

Take `Nc1nc(-c2ccccn2)nn1C(=O)c1ccccc1`: the IC50 was above 5 µM in [1]; 7.93 µM in series [2]; above 5 µM in series [3]; above 5 µM in [5]; 0.235 µM in [6]; above 5 µM in series [8]. The IC50 in series [9] is above 5 µM; in series [10] it was above 5 µM; in series [11], above 5 µM; in [13] it was 0.132 µM. The APTT in series [4] was determined as 108 s. Besides, the Activity is recorded as 143% in [7] and 12% in series [12]. Further, the inhibition in series [14] was determined as 81%.

For the origin of these results see ChEMBL document CHEMBL4673255, “Acylated 1H-1,2,4-Triazol-5-amines Targeting Human Coagulation Factor XIIa and Thrombin: Conventional and Microscale Synthesis, Anticoagulant Properties, and Mechanism of Action” (J Med Chem, 2020).
